# Measurements taken from the array DNA melting data of Ke et al. (doi:10.1101/2024.01.08.574731).
# Tests used:
# [1] = folding enthalpy; higher = less favourable; fluorescence melt of hairpins on a sequencing array, two-state fit; details: sodium 0.088 M
# How it was run: (§1)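 Folding enthalpy and melting temperature were estimated with bootstrapped two-state fits and combined across four replicates by inverse-variance weighting, with fitted temperatures raised by 9.35 °C to match UV melts. The data were Cy3 fluorescence of library hairpins, with annealed Cy3 and quencher oligos, on a sequenced MiSeq flow cell in 50 mM Na-HEPES pH 8.0, 25 mM NaCl, imaged in 2.5 °C steps up to 60 °C and normalised to pre-quench Cy3 and control constructs.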
# [2] = melting temperature; fluorescence melt of hairpins on a sequencing array, two-state fit, raised by 9.35 °C to match UV melts; details: sodium 0.088 M
# How it was run: as §1
Sequence,folding enthalpy [1] [kcal/mol],Tm [2] [°C]
GCGTCTGCGAAAGCACGC (((..(((....)))))),-18.5,52.3
GATCTTACCAAAGATC ((((((....)))))),-34.6,44.5
GCATACGGAAACATATGC (((((.(....).))))),-24.4,37
GATCGTCGAAACGATC ((((((....)))))),-38.3,53.5
GGCAGCGAAAGCTGCGCC ((((((....)))..))),-6.68,65.7
GCGGTGCGAAAGCAGGGC ((..(((....)))..)),-20.5,55.2
GCACACGGAAACGTACGC ((..(((....)))..)),-25.2,35.6
GGGTTCGAAAGAAGACCC ((((((....)))..))),-21.2,41.8
GATCCCTATGGGGATC ((((((....)))))),-31.3,65.5
GCGCGAGGAAACCCGCGC (((((.(....).))))),-33.8,69.1
GTATCCGAAAGGATTTAC ((((((....)))..))),-12,30.6
GGCCTGCCGAAAGGCGCC (((..(((....)))))),-13.7,49.4
GATCCTCCGAGGATC ((((((...)))))),-33.1,53.1
GATCATCGTCATGATC ((((((....)))))),-32.4,45.4
GCGAGTCGAAAGACCCGC (((.(((....))).))),-48.2,57.3
GCAATAGAAATATTGC ((((((....)))))),-26.5,46.4
GACTACGAAAGTAAAGTC ((((((....)))..))),-23.3,36.5
GCGGATGTCCGC ((((....)))),-22.7,57.5
GAACAACGAAAGTTCTTC (((.(((....))).))),-29.8,38.7
GATTAGGGAAACTTAATC (((((.(....).))))),-17.3,29.1
GTCCCAGGAAACTGGAAC ((.((((....)))).)),-22,35.8
GTAATCTCGAAAGAGTAC (((..(((....)))))),-10.9,26.7
GTGTGATCGAAAGATCAC (((..(((....)))))),-14,66.7

Sequence,folding enthalpy [1] [kcal/mol],Tm [2] [°C]
GCGGTGACCCGC ((((....)))),-23.1,55.3
GAGACAGGAAACTGCCTC (((.(((....))).))),-39.7,42.3
GCATGGCGAAAGCCACGC ((.((((....)))).)),-17.6,60.9
GTCGCGGGAAACCACGAC ((((.((....)).)))),-43.8,53.4
GCAGGGCGAAAGCCAAGC ((..(((....)))..)),-17.2,53.4
GCGTTGGGACGC ((((....)))),-24.9,55.2
GCGTTCTTACGC ((((....)))),-27,52.8
GCTTTCGAAAGAACTAGC ((((((....)))..))),-12.3,25.4
GTGGAGCGAAAGCTACAC (((.(((....))).))),-30.8,68.2
GATCTTCAGAAAGATC ((((((....)))))),-29.7,41.7
GTCCGCGGAAACGTGGGC (.((.((....)).)).),-26.5,53
GACATCCGAAAGGAGGTC (((.(((....))).))),-40,57.9
GGCCTATCGAAAGATGCC (((..(((....)))))),-22.8,36.1
GTCTACGGAAACATAGAC (((((.(....).))))),-27.1,31
GGACAGCGAAAGCTTTCC (((.(((....))).))),-29.6,48.3
GCTAGGCGAAAGCTGAGC (((..((....))..))),-18.2,53.6
GTCCGAGGAAACTCGGGC (.(((((....))))).),-30.3,59.5
GCAAGCGGAAACACTTGC (((((.(....).))))),-46.6,48.3
GCCCTGCGAAAGCAGGC (((.(((....)))))),-8.08,65.1
GCAACGCGAAAGCTTTGC ((((.((....)).)))),-27.4,55.5
GCATGCGGAAACGCACGC ((.((((....)))).)),-25.7,52.1
GTGCTCGCGAAAGCGCAC (((..(((....)))))),-17.4,49.2
GTACGGGGAAACTCGTGC (.(((.(....).))).),-27.5,39.6

Sequence,folding enthalpy [1] [kcal/mol],Tm [2] [°C]
GTCTCGGGAAACTGAGAC (((((.(....).))))),-42.9,51.5
GCTCAGCGAAAGCAGGGC ((.(.((....)).).)),-19,51.9
GGGGCGGGAAACCACCCC ((((.((....)).)))),-52,55
GGCAAGGGAAACCTCGCC (((.(((....))).))),-32,47.1
GCCATGACGAAAGTCGGC (((..(((....)))))),-20,51
GCCACCGAAAGGTTCGGC ((((((....)))..))),-16.8,46.5
GCGTAAGCGAAAGCTCGC (((..(((....)))))),-17.6,48.4
GGCGTACGAAAGTAGCC (((.(((....)))))),-32.6,65.5
GCGTTTTCACGC ((((....)))),-24.6,54.2
GTTGGAGGAAACTCTGAC ((..(((....)))..)),-21,34
GAGACCACGAAAGTGCTC (((..(((....)))))),-9.82,27.7
GATCGCTAGCGCGATC ((((((....)))))),-34,66.5
GACCGTGAAAACGGTC ((((((....)))))),-41.1,68.1
GATCGATGTATCGATC ((((((....)))))),-40.9,58.4
GTATGTGGAAACATGTAC (((..((....))..))),-16.4,30.9
GTTAGCGGAAACGTTAAC ((((.((....)).)))),-28.8,44.2
GTTACGGGAAACTGTGAC ((.((.(....).)).)),-24.5,32.5
GGCGGGGGAAACCTCGCC ((((.((....)).)))),-32.4,66.1
GGTTGGGGAAACTCAGCC ((.((.(....).)).)),-30.7,36.1
GCTTAGCGAAAGCGACGC ((.(.((....)).).)),-18.2,53.2
GAGATCGGAAACGGTCTC ((((.((....)).)))),-44.5,51.3
GCTTAGCGAAAGCCATGC ((.(.((....)).).)),-11.2,29.6
GGAGAGGGAAACTTCTCC (((((.(....).))))),-26.8,44.3

Sequence,folding enthalpy [1] [kcal/mol],Tm [2] [°C]
GTTGGCGCGAAAGCGAAC (((..(((....)))))),-12.9,45.9
GTGTCCGGAAACGGGCAC (((.(((....))).))),-32.4,62.4
GATCACTATAGTGATC ((((((....)))))),-38.1,58.8
GTCGTCGGAAACGACGGC (.(((((....))))).),-25.2,65.5
GCCTACACGAAAGTGGGC (((..(((....)))))),-22.2,50.5
GTGGACCCGAAAGGGCAC (((..(((....)))))),-16.6,49.3
GTAGACGAAAGTCCCTAC ((((((....)))..))),-7.5,19.7
GTCCGCGAAAGCGAGAC ((((((....))).))),-14.2,59.2
GCCCCCGAAAGGGCGGGC ((((((....)))..))),-17.9,63.7
GCGTAGCGAAAGCTCCGC (((.(((....))).))),-40,49.7
GAGGTCGGAAACGGTCTC (((..((....))..))),-23.4,39.6
GATATGGGAAACCATACC (.(((((....))))).),-15,29.5
GTTGGCCCGAAAGGGAAC (((..(((....)))))),-18.8,45.3
GTCTCCGAAAGGAAGAC ((((((....))).))),-27.2,52.1
GACGAGAAATCGTC (((((....))))),-28.1,51.2
GCGGCGGCGAAAGCCCGC (((..(((....)))))),-12.3,65.6
GCGGAGCGAAAGCCCCGC ((((.((....)).)))),-35.3,68.7
GACACACCGAAAGGTGTC (((..(((....)))))),-8,37.3
GTCACCCGAAAGGGGAC (((.(((....)))))),-20.1,55
GGCGGCCCGAAAGGGGCC (((..(((....)))))),-7.67,53.1
GCGTTCACGAAAGTGCGC (((..(((....)))))),-19.2,51.4
GGGTTTCCGAAAGGACCC (((..(((....)))))),-19.3,40.6
GCCCGTCGAAAGACTGGC (((.(((....))).))),-48.7,55.4
